Columns and labels:
[1] = tested on: 4T1 murine breast cancer lysates; assay: Cleavage of ACC peptide substrates in tumor lysate; format: biochemical, mouse; conditions: E64 10 μM preincubation, 4T1 lysate, acidic pH; Fig. 1D
Method in brief: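 ACC-reporter peptide substrates were added to 4T1 murine breast cancer lysate at acidic pH, with or without prior preincubation with the cysteine cathepsin inhibitor E64 (10 μM). Cleavage velocity was plotted as mean ± SD, n=3.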

[2] = tested on: immortalized macrophages; assay: Probe activation in cells by flow cytometry; format: cell-based; conditions: E64d pretreatment; Fig. S4

| Structure (SMILES) | Effect of preincubation with the inhibitor on cleavage of ACC substrates 1-3 [1] | Effect of inhibitor pretreatment on labelling of cells by probe 5 [2] |
| --- | --- | --- |
| CC(C)C[C@H](NC(=O)[C@H]1O[C@@H]1C(=O)O)C(=O)NCCCCN=C(N)N [E64] | fully abrogated cleavage | – |
| CCOC(=O)[C@H]1O[C@@H]1C(=O)N[C@@H](CC(C)C)C(=O)NCCC(C)C [E64d] | – | strongly diminished labelling |
